Experimental data taken from PMC3607822 (The Journal of General Physiology, 2013).

Key:
[1] = target: T1, human CNGA3 wild-type homomeric channels (Homo sapiens, UniProt Q16281); assay: Inside-out patch clamp, homomeric CNGA3 wild type expressed in X. laevis oocytes; assay type: biochemical
T1 sequence (Q16281 1-694): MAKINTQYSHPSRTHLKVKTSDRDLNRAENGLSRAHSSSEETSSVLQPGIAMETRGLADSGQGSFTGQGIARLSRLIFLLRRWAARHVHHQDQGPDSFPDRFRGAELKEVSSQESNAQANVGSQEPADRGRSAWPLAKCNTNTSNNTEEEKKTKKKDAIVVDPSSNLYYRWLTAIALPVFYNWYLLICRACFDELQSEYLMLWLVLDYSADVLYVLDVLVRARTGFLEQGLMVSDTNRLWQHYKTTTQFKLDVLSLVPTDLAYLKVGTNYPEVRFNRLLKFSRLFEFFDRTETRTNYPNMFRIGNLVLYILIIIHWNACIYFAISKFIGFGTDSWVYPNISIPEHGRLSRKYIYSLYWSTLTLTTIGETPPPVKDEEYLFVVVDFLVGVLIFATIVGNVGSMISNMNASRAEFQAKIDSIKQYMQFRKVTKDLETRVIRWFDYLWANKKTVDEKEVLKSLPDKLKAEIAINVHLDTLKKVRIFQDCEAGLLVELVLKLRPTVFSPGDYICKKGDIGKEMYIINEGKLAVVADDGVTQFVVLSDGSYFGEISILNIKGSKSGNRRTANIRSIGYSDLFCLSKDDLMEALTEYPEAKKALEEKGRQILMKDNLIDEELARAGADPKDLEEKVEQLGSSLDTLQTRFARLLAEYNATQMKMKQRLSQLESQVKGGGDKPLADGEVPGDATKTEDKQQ

[2] = target: T2, CNGA3 635X homomeric channels (Homo sapiens, UniProt Q16281); assay: Inside-out patch clamp, CNGA3 635X; assay type: biochemical
T2 sequence (Q16281 1-634 limits assumed): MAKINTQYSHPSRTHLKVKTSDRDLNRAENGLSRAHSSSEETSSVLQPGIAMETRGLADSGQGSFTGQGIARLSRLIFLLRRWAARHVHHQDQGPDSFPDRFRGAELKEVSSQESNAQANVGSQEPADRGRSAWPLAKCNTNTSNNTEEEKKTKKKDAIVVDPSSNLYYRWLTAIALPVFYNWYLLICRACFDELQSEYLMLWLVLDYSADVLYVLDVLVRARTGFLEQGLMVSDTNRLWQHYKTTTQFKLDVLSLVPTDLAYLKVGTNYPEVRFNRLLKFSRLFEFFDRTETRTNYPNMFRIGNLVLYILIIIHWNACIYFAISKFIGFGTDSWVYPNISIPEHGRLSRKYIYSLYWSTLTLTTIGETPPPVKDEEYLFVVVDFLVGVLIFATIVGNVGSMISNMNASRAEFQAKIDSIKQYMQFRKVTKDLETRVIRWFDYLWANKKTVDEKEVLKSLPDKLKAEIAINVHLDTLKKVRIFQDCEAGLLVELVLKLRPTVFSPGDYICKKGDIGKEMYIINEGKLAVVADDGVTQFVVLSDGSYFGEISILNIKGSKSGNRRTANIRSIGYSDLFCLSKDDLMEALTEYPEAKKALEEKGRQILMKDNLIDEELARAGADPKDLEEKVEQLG

[3] = target: T3, CNGA3 675X homomeric channels (Homo sapiens, UniProt Q16281); assay: Inside-out patch clamp, CNGA3 675X; assay type: biochemical
T3 sequence (Q16281 1-674 limits assumed): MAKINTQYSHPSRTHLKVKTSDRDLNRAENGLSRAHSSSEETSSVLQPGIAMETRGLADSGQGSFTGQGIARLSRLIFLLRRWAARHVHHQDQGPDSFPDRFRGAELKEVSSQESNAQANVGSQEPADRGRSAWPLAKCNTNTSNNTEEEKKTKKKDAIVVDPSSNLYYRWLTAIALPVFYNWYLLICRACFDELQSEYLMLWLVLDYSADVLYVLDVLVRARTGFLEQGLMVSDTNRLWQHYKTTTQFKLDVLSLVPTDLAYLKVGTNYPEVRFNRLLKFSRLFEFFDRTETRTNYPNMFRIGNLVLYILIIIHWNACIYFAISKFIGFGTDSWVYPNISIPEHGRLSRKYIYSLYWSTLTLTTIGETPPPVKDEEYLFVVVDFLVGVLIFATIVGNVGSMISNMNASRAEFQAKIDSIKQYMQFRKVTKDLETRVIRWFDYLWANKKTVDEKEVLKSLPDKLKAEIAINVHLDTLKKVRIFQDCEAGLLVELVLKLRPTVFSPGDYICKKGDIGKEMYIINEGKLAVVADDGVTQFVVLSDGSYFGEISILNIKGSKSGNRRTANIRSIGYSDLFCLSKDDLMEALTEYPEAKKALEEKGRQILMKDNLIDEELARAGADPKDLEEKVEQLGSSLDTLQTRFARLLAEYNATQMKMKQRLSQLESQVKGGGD

CNGA3 D609M channels = CNGA3 D609M channels (Homo sapiens, UniProt Q16281, D609M); assay: Inside-out patch clamp, CNGA3 D609M; assay type: biochemical
Chain of CNGA3 D609M channels (Q16281 whole entry D609M): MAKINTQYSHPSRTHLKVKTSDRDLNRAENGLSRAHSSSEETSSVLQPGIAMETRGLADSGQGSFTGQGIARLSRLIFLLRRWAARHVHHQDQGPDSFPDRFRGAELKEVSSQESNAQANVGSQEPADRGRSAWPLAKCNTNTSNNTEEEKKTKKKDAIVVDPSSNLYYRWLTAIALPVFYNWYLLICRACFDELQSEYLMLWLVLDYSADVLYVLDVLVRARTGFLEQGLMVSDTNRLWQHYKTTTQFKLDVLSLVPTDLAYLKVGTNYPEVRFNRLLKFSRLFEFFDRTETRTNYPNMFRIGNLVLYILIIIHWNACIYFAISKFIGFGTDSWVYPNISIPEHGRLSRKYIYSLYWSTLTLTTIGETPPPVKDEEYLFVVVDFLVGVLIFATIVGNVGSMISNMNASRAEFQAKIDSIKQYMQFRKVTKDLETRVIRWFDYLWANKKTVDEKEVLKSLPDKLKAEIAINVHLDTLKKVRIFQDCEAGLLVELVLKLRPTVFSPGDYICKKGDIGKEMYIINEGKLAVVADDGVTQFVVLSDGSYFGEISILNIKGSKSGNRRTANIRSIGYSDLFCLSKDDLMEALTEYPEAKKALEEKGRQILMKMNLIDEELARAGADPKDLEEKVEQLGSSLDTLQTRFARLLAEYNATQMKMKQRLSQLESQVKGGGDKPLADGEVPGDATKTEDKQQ

[4] = tested on: tandem A3//N7R-A,613X heterodimer channels; assay: Inside-out patch clamp, A3 WT//A3 N7R-A,613X tandem dimers; assay type: biochemical, human; settings: from K1/2 and h before and after PIP3
[5] = target: GST fusion of CNGA3 C-terminal region (A3C, amino acids 612–694) (Homo sapiens, UniProt Q16281); assay: In vitro PIP3-agarose bead pull-down, A3C; assay type: binding; settings: PIP3-agarose beads, anti-GST immunoblot; not quantitative
Procedure, shortened: (§1)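 Recombinant GST fusions of channel fragments expressed in E. coli and purified; soluble fraction kept after 20,000 g, 4°C, 30 min. Protein (2 µg/ml) rocked with PIP3- or control agarose beads, 2 h, 4°C, in 10 mM Hepes pH 7.4, 50 mM NaCl, 2 mM EDTA, 0.25% Triton X-100, 0.25% NP-40. Five washes, elution in sample buffer, reducing SDS gel, anti-GST (1:2,000, overnight) immunoblot, chemiluminescence; […].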

GST fusion A3N7R-A = GST fusion A3N7R-A (Homo sapiens, UniProt Q16281, R101A/R103A/R72A/R75A/R81A/R82A/R86A); assay: In vitro PIP3-agarose bead pull-down, A3N7R-A; assay type: binding; settings: PIP3-agarose beads, anti-GST immunoblot; compared with A3N
Chain of GST fusion A3N7R-A (Q16281 1-164 R72A/R75A/R81A/R82A/R86A/R101A/R103A): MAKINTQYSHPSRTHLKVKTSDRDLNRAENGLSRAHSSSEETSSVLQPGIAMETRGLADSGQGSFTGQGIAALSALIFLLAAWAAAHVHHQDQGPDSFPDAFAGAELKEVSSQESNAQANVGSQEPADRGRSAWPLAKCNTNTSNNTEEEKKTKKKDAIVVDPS
Procedure, shortened: as §1

[6] = read-out: K1/2 cGMP, +80 mV, no PIPn

Nc1nc2c(ncn2[C@@H]2O[C@@H]3COP(=O)(O)O[C@H]3[C@H]2O)c(=O)[nH]1 [cGMP, cyclic guanosine monophosphate]
Hill coefficient ([1]; cGMP activation): 1.91 ± 0.04 (18)
Po max cGMP ([1]; estimated from state-dependent block by tetracaine): ~0.99
EC50 [1, 6]: 9.29 ± 0.43 µM
Hill coefficient ([2]; cGMP activation): 2.00 ± 0.00 (5)
EC50 [2, 6]: 8.2 ± 0.57 µM
Po max cGMP ([2]; saturating cGMP): 0.92 ± 0.01 (4)
Hill coefficient ([3]; cGMP activation): 1.88 ± 0.05 (4)
EC50 [3, 6]: 9.22 ± 0.55 µM
Po max cGMP (CNGA3 D609M channels; estimated using tetracaine block): 0.30 ± 0.02

phosphatidylinositol (3,4,5)-trisphosphate [PIP3]
fold increase Imax cAMP/cGMP ([1]; 1 µM PIP3 after prior application of cyto D): 2.54 ± 0.27 fold
fold increase in Imax cAMP/cGMP ([1]; 10 µM phosphoinositide applied to inside-out patch): 2.63 ± 0.13 fold
effect on maximal cGMP current ([1]; 1 mM cGMP): not significantly altered
K1/2 cAMP after phosphoinositide ([1]; apparent cAMP affinity after PIP3 or PIP2 application): 1.16 ± 0.06 mM
Po max cAMP after PIP3 ([1]; fluctuation analysis): 0.37 ± 0.07
Po max cGMP after PIP3 ([1]; fluctuation analysis): 0.93 ± 0.01
PIP3-induced change in cAMP efficacy ([2]; 1 µM PIP3): failed to show a PIP3-dependent increase in cAMP efficacy
fold change in cAMP efficacy after PIP3 ([2]; 10 µM PIP3): 1.06 ± 0.03 fold
PIP3-induced change in cAMP efficacy ([3]; 1 µM PIP3): preserved the PIP3-induced change in cAMP efficacy
effect on relative cGMP efficacy (CNGA3 D609M channels; 1 µM PIP3): elevated relative cGMP efficacy
change in the energetics of channel opening produced by PIP3 (ΔΔG) [4]: 1.29 ± 0.08 kcal/mol
in vitro PIP3 binding [5]: binding was observed
in vitro PIP3 binding (GST fusion A3N7R-A): attenuated binding to PIP3 beads
